Screening data as filed in PubChem.
Apaf-1 inh = inhibitors of human Apaf-1 apoptosome. O14727. reconstituted apoptosome caspase-3 activity, DEVD-Rh110 fluorescence. inhibition, % at 20 µM. 330,000 tested, 0.71% active. AID 489030; active = inhibition of at least 40% at 20 µM;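 note: plate controls were DMSO wells for no effect and DEVD-CHO caspase inhibitor wells for full effect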
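Medium: Hepes buffer, pH 7.5 / System: biochemical Apaf-1 apoptosome reconstitution / Measured by: Rh110 fluorescence, excitation 480 nm, emission 540 nm / Times: compound with Apaf-1, dATP, procaspase-3 30 min, then 50 min reaction, room temperature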
SENP6 inh = SENP6 protease inhibition | Q9GZR1 | Recombinant SENP6 catalytic domain, aminoluciferin luminescence | inhibition, % at 10 µM | 330,000 tested, 1.8% active | AID 2599;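 active = inhibition above about 50% at the single tested dose, limit read from the data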;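 note: plate controls were DMSO wells with enzyme for no effect and DMSO wells lacking enzyme for full effect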
Target sequence (Q9GZR1 628-1112 limits assumed): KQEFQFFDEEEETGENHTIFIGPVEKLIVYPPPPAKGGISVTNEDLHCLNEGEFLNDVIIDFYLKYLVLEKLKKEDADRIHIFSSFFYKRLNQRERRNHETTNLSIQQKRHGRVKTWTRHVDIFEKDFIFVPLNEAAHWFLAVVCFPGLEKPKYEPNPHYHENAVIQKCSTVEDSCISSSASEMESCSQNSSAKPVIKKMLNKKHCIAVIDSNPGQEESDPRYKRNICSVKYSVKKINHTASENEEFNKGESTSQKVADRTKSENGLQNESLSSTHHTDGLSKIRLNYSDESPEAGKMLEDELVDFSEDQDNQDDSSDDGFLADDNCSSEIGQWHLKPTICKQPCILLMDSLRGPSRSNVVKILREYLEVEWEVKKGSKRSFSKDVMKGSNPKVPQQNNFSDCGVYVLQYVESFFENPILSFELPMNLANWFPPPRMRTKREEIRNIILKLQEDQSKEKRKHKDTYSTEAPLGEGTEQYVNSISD
SENP7 inh = blocks the human protease SENP7 | recombinant SENP7, Z-RLRGG-aminoluciferin luminescence, 40 min | inhibition, % at 5 µM | 330,000 tested, 1.5% active | AID 434973;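 active = inhibition above about 50% at the single test dose, limit read from the data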;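 note: plate controls were DMSO with enzyme for no effect and no enzyme buffer wells for full effect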
SENP8 block-1 = inhibitors of human SENP8 protease; 330,000 tested, 1.2% active; Q96LD8; purified SENP8, Z-RLRGG-aminoluciferin cleavage, luminescence; inhibition, % at 10 µM; in the data active = inhibition above about 50%
Target sequence (Q96LD8 whole entry, looked up): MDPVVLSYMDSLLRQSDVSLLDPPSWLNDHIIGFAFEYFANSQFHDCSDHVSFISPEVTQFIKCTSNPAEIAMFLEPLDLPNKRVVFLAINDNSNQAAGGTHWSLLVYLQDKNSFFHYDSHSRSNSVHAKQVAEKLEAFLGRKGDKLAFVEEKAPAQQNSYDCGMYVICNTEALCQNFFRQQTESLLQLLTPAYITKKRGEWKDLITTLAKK
UBC13 inh = blocks human UBC13 polyubiquitin chain formation; P61088; TR-FRET; inhibition, % at 20 µM; 330,000 tested, 0.47% active; in the data active = inhibition above about 45%, passing the limit was not always enough
SENP8 block-2 = blocks human SENP8 cleavage of Nedd8 substrate | Q96LD8 | recombinant SENP8, Nedd8 substrate fluorescence | inhibition, % at 20 µM | 360,000 tested, 0.64% active; in the data active = inhibition mostly above about 40%, no sharp cut-off; inactive = mostly below about 27%
Apaf-1 inh conf2 = confirmation of Apaf-1 inhibitors. shares compounds with Apaf-1 inh. reconstituted apoptosome, caspase-3 DEVD-Rh110 fluorescence. inhibition, % at 20 µM. 1,800 tested, 25% active;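 active = mean inhibition of at least 40% at 20 µM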;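 note: plate controls were DMSO wells for no effect and DEVD-CHO caspase inhibitor control wells for full effect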
Rh110 interf inh = Rh110 signal interference in Apaf-1 inhibitor counter-screen; shares compounds with Apaf-1 inh; Rh110 fluorescence interference, quenched caspase reaction; activation (fluorescence interference), % at 20 µM; 1,800 tested, under 10 active; AID 504615;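 active = signal rise of 40% or more at 20 µM, treated as a fluorescence artifact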
Apaf1 inh interf = counter-screen for Apaf-1 inhibitors: fluorescence interference, dose response | AID 588538 | shares compounds with Apaf-1 inh | fluorescence interference counterscreen, Apaf-1 assay format | 460 tested, under 10 active | IC50, µM; call rule not given here
Active calls of the source: *; i = inactive; nt = no result shown. Compounds with a hit are over-represented: about 3.1% of the library has one in this group of screens.

SMILES	Apaf-1 inh	SENP6 inh	SENP7 inh	SENP8 block-1	UBC13 inh	SENP8 block-2	Apaf-1 inh conf2	Rh110 interf inh	others
Cn1c(=O)c2cc(NC(=O)NCc3ccc(Cl)cc3Cl)ccc2n1Cc1ccccc1	nt	nt	nt	nt	nt	i	nt	nt
COc1ccc(C2/C(=C(/O)c3ccc4c(c3)CC(C)O4)C(=O)C(=O)N2CCCn2ccnc2)cc1 (stereo not drawn)	41.6*	20.7	5.6	-1.0	-41.2	-12.7	6.8	3.9
CCCCCc1ccc(OCCCC[n+]2ccc(C)cc2)c(CCCCC)c1	56.4*	-40.2	5.7	-13.3	42.5	15.0	37.0	11.8
Cn1c(CNc2ccc(O)cc2)nc2ccccc21	-0.6	34.5	13.8	7.5	-1.3	22.9	nt	nt
CCOC(=O)C1=C(CN2CCN(c3ccc(F)cc3)CC2)NC(=O)NC1c1cccs1 (stereo not drawn)	41.2*	-20.1	-4.9	-6.7	0.3	13.9	22.7	13.9
Oc1ccccc1CNc1cccc2cccnc12	94.7*	91.4*	66.1*	78.9*	-121.4	22.4	12.0	6.2
C[C@H](CO)N1C[C@H](C)[C@@H](CN(C)Cc2ccc(Cl)c(Cl)c2)Oc2c(NC(=O)CCC(F)(F)F)cccc2C1=O	46.1*	-31.4	-12.1	-12.8	7.0	2.0	22.9	17.4
Cc1nn(CCc2nn[nH]n2)c2nc(-c3ccc(C4CCCCC4)cc3)cc(C(F)(F)F)c12	59.7*	0.2	-0.8	1.7	-19.5	-428.7	31.6	13.1
C[C@H]1CN([C@@H](C)CO)C(=O)Cc2cc(NC(=O)CCC(F)(F)F)ccc2O[C@H]1CN(C)Cc1ccc(-c2ccccc2)cc1	40.8*	-18.1	-11.5	-5.5	9.4	5.3	22.6	-6.4
COc1cc(OC)c2c(-c3ccccc3)cc(=O)oc2c1C(CCN1CCCC(C)C1)c1ccc2c(c1)OCO2 (stereo not drawn)	56.2*	-27.1	-10.8	-1.5	4.4	-42.7	18.5	10.8
Cn1c(=O)c2cc(NC(=O)Nc3ccccc3)ccc2n1Cc1ccccc1	nt	nt	nt	nt	nt	i	nt	nt
c1cc2c3c(cccc3c1)NC1(CCC3(CC1)Nc1cccc4cccc(c14)N3)N2	40.1*	5.3	3.2	-2.9	-35.8	-301.2	44.9*	8.0	Apaf1 inh interf=>100
COc1ccccc1C(=O)NCCOc1ccc(C(C)(C)C)cc1	13.6	4.9	2.0	-2.2	-0.3	-4.2	nt	nt
CCN(c1ccccc1)S(=O)(=O)c1ccc(Cl)c(NC(=O)CN2CCN(C)CC2)c1	51.5*	0.1	-4.8	-3.0	44.1	12.5	17.8	6.3
Cc1ccc(NC(=O)c2cc(-c3cccs3)on2)cc1C	-7.1	-11.6	18.0	-22.9	-6.8	-2.3	nt	nt
CN(Cc1ccccc1)C(=O)CN1C(=O)NC(C)(c2ccc(C(C)(C)C)cc2)C1=O (stereo not drawn)	41.7*	-16.3	-6.7	-8.8	-14.4	8.8	20.5	4.5
c1ccc(-c2ccccc2-c2nc(-c3ccncc3)no2)cc1	13.8	-11.2	7.7	5.5	5.1	16.8	nt	nt
CC(=O)c1ccc2c(c1)C1C=CCC1C(c1ccncc1)N2 (stereo not drawn)	59.6*	36.8	17.8	6.9	-16.2	16.3	30.0	6.8
Cc1ccc(-n2[nH]c(C)c(C=Nc3ccc(S(=O)(=O)Nc4nccs4)cc3)c2=O)cc1C	11.1	14.1	-0.1	2.0	-19.3	28.6	nt	nt
COc1ccc(C(CNC(=O)c2cccc(NS(=O)(=O)c3ccc(C)c(F)c3)c2)N(C)C)cc1 (stereo not drawn)	52.3*	1.0	9.5	0.9	13.2	5.6	37.5	-6.2
Cc1[nH]n(-c2ccccc2)c(=O)c1C(C[N+](=O)[O-])c1ccc(F)cc1 (stereo not drawn)	93.8*	4.7	24.6	-0.9	-19.6	39.7	22.3	9.1
C[C@@]12CCC=C[C@H]1[C@H](c1ccc3ccccc3c1Br)N(Cc1ccccc1)C2=O	49.2*	-11.5	9.4	-3.5	1.8	7.1	49.8*	3.9	Apaf1 inh interf=>100
CC1CCCN(C2=C(NS(=O)(=O)c3ccc(Br)cc3)C(=O)c3ccccc3C2=O)C1 (stereo not drawn)	51.3*	37.9	20.3	4.9	-49.4	36.2	31.0	-1.5
c1ccc(CC2CCN(c3nc4ccccc4n4nnnc34)CC2)cc1	57.6*	-11.4	11.6	-0.6	13.2	-463.1	17.4	10.8
CN(C)Cc1csc(NC(=O)Nc2ccccc2C(C)(C)C)n1	nt	nt	nt	nt	nt	10.0	nt	nt
SMILES	Apaf-1 inh	SENP6 inh	SENP7 inh	SENP8 block-1	UBC13 inh	SENP8 block-2	Apaf-1 inh conf2	Rh110 interf inh	others
COCCCNC(=O)c1cc2c(s1)CS(=O)(=O)C2	-14.4	6.5	1.6	2.3	-4.6	7.3	nt	nt
COc1ccccc1-c1csc(C(C)(O)c2cccc(F)c2)n1 (stereo not drawn)	nt	nt	nt	nt	nt	7.1	nt	nt
CC(NC(=O)c1cccc2c1Oc1ccccc1S2)C(=O)O (stereo not drawn)	nt	nt	nt	nt	nt	-50.3	nt	nt
O=c1[nH]n2c(=O)c3c([nH]c2c1N=Nc1cccc(Cl)c1)CCCC3	15.9	3.2	1.1	6.7	-77.8	30.5	nt	nt
COc1ccccc1C1/C(=C(\O)c2ccc3c(c2)OCCO3)C(=O)C(=O)N1CCCn1ccnc1 (stereo not drawn)	45.0*	10.9	6.9	-3.0	-18.3	31.2	11.6	-1.1
COc1ccc(C(c2c(C)[nH]n(-c3ccccc3)c2=O)c2c(C)[nH]n(-c3ccccc3)c2=O)cc1OC	97.4*	7.7	31.1	-4.1	-22.1	84.0*	24.6	-4.2
c1cc(SC2CCCCC2)cc(-c2nc3cnccn3c2NC2CCCCC2)c1	41.3*	-2.7	-3.1	-3.0	-2.2	-496.7	25.8	13.9
Cc1ccc(S(=O)(=O)Nc2ccc3c(c2)CC(=O)N([C@H](C)CO)C[C@@H](C)[C@H](CN(C)Cc2ccc(-c4ccccc4)cc2)O3)cc1	41.0*	4.0	-7.9	-15.7	12.2	8.7	-2.0	7.2
O=c1[nH]c2ccccc2c2ccccc12	-4.2	-18.8	6.1	-7.9	3.2	-29.2	nt	nt
CC1(C)Nc2ccc(O)cc2-c2c1ssc2=S	51.3*	39.4	19.6	11.4	-24.7	67.1*	33.6	15.2
COc1ccccc1S(=O)(=O)N(C)C[C@@H]1OCc2cnnn2CCCC(=O)N([C@H](C)CO)C[C@H]1C	nt	nt	nt	nt	nt	14.4	nt	nt
C=C1[C@@H](OC(C)=O)C=C[C@@]2(C)C=CC(=O)[C@@](C)(OC(C)=O)[C@@H]2[C@@H](OC(C)=O)[C@]2(O)[C@@H](C)C(=O)O[C@H]2[C@H]1Cl	nt	nt	nt	nt	nt	26.2	nt	nt
O=C1Nc2ccc(Br)cc2C1(O)c1ccccc1 (stereo not drawn)	4.0	-10.2	5.6	4.2	6.7	15.7	nt	nt
COc1cc(OC)c2ccc(=O)oc2c1C(CCN1CCCC(C)C1)c1ccc(N(C)C)cc1 (stereo not drawn)	7.3	-13.7	5.6	-8.6	17.6	-83.3	nt	nt
CC(=O)C[C@H]1SC[C@@H](C(C)C)N1S(=O)(=O)c1ccc(C)cc1	nt	nt	nt	nt	nt	12.3	nt	nt
Cc1c(C(=O)N(CCc2ccccc2)Cc2ccccc2)cccc1[N+](=O)[O-]	41.3*	-2.6	-2.2	10.9	12.2	8.1	37.0	7.2
CC(=O)Nc1ccc(S(=O)(=O)Nc2ccccn2)cc1	0.1	6.6	-2.5	7.2	-6.4	-55.3	nt	nt
